From ChEMBL document CHEMBL1914373, “Synthesis and biological evaluation of novel dimethyl[1,1'-biphenyl]-2,2'-dicarboxylate derivatives containing thiazolidine-2,4-dione for the treatment of concanavalin A-induced acute liver injury of BALB/c mice” (2011)
Activity calls are given as the source filed them. The rule behind the calls is not given here.

Tests used:
RAW264.7 = assay: Antiinflammatory activity in LPS-stimulated mouse RAW264.7 cells assessed as inhibition of LPS-induced NO production after 22 hrs by Griess reaction; format: functional, cell-based
Summary of the method: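 RAW 264.7 macrophages grown in RPMI 1640, 37 °C, 5% CO2; seeded 1 × 10^4/well, cultured 24 h, then exposed to LPS with or without compounds at a range of concentrations for 22 h. Supernatant mixed 1:1 with Griess reagent, 10 min at room temperature, A540 read; nitrite quantified against sodium nitrite standards in RPMI 1640. Three independent experiments.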

Rattus norvegicus [1] = assay: Hepatoprotective activity […] assessed as reduction in necrosis in liver lobules at 50 mg/kg, po administered before concanavalin A challenge by hematoxylin and eosin staining-based histopathology analysis; format: functional, organism-based; set-up: dose 50 mg/kg
Rattus norvegicus [2] = assay: Hepatoprotective activity […] assessed as reduction in concanavalin A-induced inflammatory cells infiltration at 50 mg/kg, po administered before concanavalin A challenge by hematoxylin and eosin staining-based histopathology analysis; format: functional, organism-based; set-up: dose 50 mg/kg
Mus musculus [3] = assay: Hepatoprotective activity in BALB/c mouse hepatitis model assessed as reduction in concanavalin A-induced increase in serum AST level at 50 mg/kg, […] relative to control; format: functional; set-up: scale not given: the % may be the effect or the level left; details: route oral
Mus musculus [4] = assay: Hepatoprotective activity in BALB/c mouse hepatitis model assessed as reduction in concanavalin A-induced increase in serum ALT level at 50 mg/kg, […] relative to control; format: functional; set-up: scale not given: the % may be the effect or the level left; details: route oral
Mus musculus [5] = assay: Antiinflammatory activity in po dosed ICR mouse assessed as reduction in carrageenan-induced paw edema administered 30 mins before carrageenan challenge measured up to 5 hrs; format: functional, organism-based
Mus musculus [6] = assay: Antiinflammatory activity in ICR mouse assessed as reduction in carrageenan-induced paw edema at 50 mg/kg, po administered 30 mins before carrageenan challenge measured at 3 hr post challenge; format: functional; set-up: scale not given: the % may be the effect or the level left
Rattus norvegicus [7] = assay: Hepatoprotective activity […] assessed as decrease in liver lesions at 50 mg/kg, po administered before concanavalin A challenge by hematoxylin and eosin staining-based histopathology analysis; format: functional, organism-based; set-up: dose 50 mg/kg

Compound | inhibition (RAW264.7) | also measured
COC(=O)c1cc(OC)c2c(c1-c1c(C(=O)Oc3ccccc3/C=C3/SC(=O)NC3=O)cc(OC)c3c1OCO3)OCO2 | Active | –
COC(=O)c1cc(OC)c2c(c1-c1c(C(=O)Oc3ccc(/C=C4\SC(=O)NC4=O)cc3OC)cc(OC)c3c1OCO3)OCO2 | Active | –
COC(=O)c1cc(OC)c2c(c1-c1c(C(=O)Oc3ccc(/C=C4\SC(=O)NC4=O)cc3Br)cc(OC)c3c1OCO3)OCO2 | Active | –
COC(=O)c1cc(OC)c2c(c1-c1c(C(=O)Oc3cc(/C=C4/SC(=O)NC4=O)ccc3OC)cc(OC)c3c1OCO3)OCO2 | Active | –
CCOc1cc(/C=C2\SC(=O)NC2=O)ccc1OC(=O)c1cc(OC)c2c(c1-c1c(C(=O)OC)cc(OC)c3c1OCO3)OCO2 | Active | –
COC(=O)c1cc(OC)c2c(c1-c1c(C(=O)Oc3cccc(/C=C4/SC(=O)NC4=O)c3)cc(OC)c3c1OCO3)OCO2 | Active | –
COC(=O)c1cc(OC)c2c(c1-c1c(C(=O)Oc3ccc(Cl)cc3/C=C3/SC(=O)NC3=O)cc(OC)c3c1OCO3)OCO2 | Dose-dependent effect | –
COC(=O)c1cc(OC)c2c(c1-c1c(C(=O)Oc3c(Cl)cc(Cl)cc3/C=C3/SC(=O)NC3=O)cc(OC)c3c1OCO3)OCO2 | Active | –
COC(=O)c1cc(OC)c2c(c1-c1c(C(=O)Oc3c(OC)cc(/C=C4\SC(=O)NC4=O)cc3OC)cc(OC)c3c1OCO3)OCO2 | Active | –
COC(=O)c1cc(OC)c2c(c1-c1c(C(=O)Oc3c(Br)cc(Br)cc3/C=C3/SC(=O)NC3=O)cc(OC)c3c1OCO3)OCO2 | Active | –
COC(=O)c1cc(OC)c2c(c1-c1c(C(=O)Oc3ccc(/C=C4\SC(=O)NC4=O)cc3)cc(OC)c3c1OCO3)OCO2 | Active | Activity (Rattus norvegicus [1]): Active; Activity (Rattus norvegicus [2]): Active; Activity (Mus musculus [3]): 69.12%; Activity (Mus musculus [4]): 94.96%; Activity (Mus musculus [5]): Dose-dependent effect; Activity (Mus musculus [6]): 54.88%; Activity (Rattus norvegicus [7]): Active
COC(=O)c1cc(OC)c2c(c1-c1c(C(=O)Oc3ccc(/C=C4\SC(=O)NC4=O)cc3F)cc(OC)c3c1OCO3)OCO2 | Active | –
COC(=O)c1cc(OC)c2c(c1-c1c(C(=O)OC)cc(OC)c3c1OCO3)OCO2 [BIFENDATE] | – | Activity (Mus musculus [3]): 50.62%; Activity (Mus musculus [4]): 44.58%; Activity (Mus musculus [6]): 20.98%
